Assay results: ChEMBL document CHEMBL1629431, “Synthesis and antitumor activity of some 2, 3-disubstituted quinazolin-4(3H)-ones and 4, 6- disubstituted- 1, 2, 3, 4-tetrahydroquinazolin-2H-ones” (2010)

Tests used:
Assay type in all cases: functional
[1] = tested on: K562; assay: Growth inhibition of human K562 cells at 10 uM after 48 hrs by coulter counter method; conditions: K562, 48 h, read-out: GI
How it was run: (§1)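 Single high-dose NCI 60-cell-line panel screen across nine tumor subpanels. Test solutions (0.2 mL) were added in duplicate to wells holding 1.8 mL of culture at 6 × 10⁴ cells/mL. Controls got PBS and DMSO at identical dilutions. Incubation was 48 h at 37 °C in humidified 5% CO₂. Cells were diluted 10-fold in saline, Coulter-counted and dilution-corrected. Results were expressed as percent growth inhibition versus control.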

[2] = tested on: MOLT-4; assay: Growth inhibition of human MOLT4 cells at 10 uM after 48 hrs by coulter counter method; conditions: MOLT-4, 48 h, read-out: GI; how it was run: as §1
[3] = tested on: IGROV-1; assay: Growth inhibition of human IGROV1 cells at 10 uM after 48 hrs by coulter counter method; conditions: IGROV-1, 48 h, read-out: GI; how it was run: as §1
[4] = tested on: UO-31; assay: Growth inhibition of human UO31 cells at 10 uM after 48 hrs by coulter counter method; conditions: UO-31, 48 h, read-out: GI; how it was run: as §1
[5] = tested on: T47D; assay: Growth inhibition of human T47D cells at 10 uM after 48 hrs by coulter counter method; conditions: read-out: GI; how it was run: as §1

| Compound | inhibition of growth at 10 µM [1] [%] | inhibition of growth at 10 µM [2] [%] | inhibition of growth at 10 µM [3] [%] | inhibition of growth at 10 µM [4] [%] | inhibition of growth at 10 µM [5] [%] |
| --- | --- | --- | --- | --- | --- |
| CN(C)c1ccc(-c2nnc(Nc3nc4ccccc4c(=O)n3-c3ccccc3)s2)cc1 | 52 | 34.6 | – | – | – |
| O=c1nc(Nc2nc3ccccc3c(=O)n2-c2ccc(Cl)cc2)cc(O)[nH]1 | 52 | 34.6 | – | – | – |
| O=c1nc(Nc2nc3ccccc3c(=O)n2-c2ccccc2)cc(O)[nH]1 | – | – | 72.3 | – | – |
| O=C1Nc2ccc(CNc3ccccn3)cc2C(c2ccc(Cl)cc2)N1 (centres undefined) | – | – | – | 40.5 | 43.9 |
| COc1ccc(C2NC(=O)Nc3ccc(S(=O)(=O)Nc4ccccn4)cc32)cc1 (centres undefined) | – | – | – | 40.5 | 43.9 |
